DAGLB inhibitor – DAGLB lipase inhibitors, primary screen, biochemical, fluorescence, HTS; Diacylglycerol lipase-beta (Homo sapiens), Q8NCG7; HEK293T DAGLB membrane lysate, EnzChek fluorogenic substrate; inhibition, % at 5.17 µM; actives 0.059% (n = 340,000); AID 504411, 2011; in the data active = inhibition above about 34%
Exocytosis inh – LAMP-1 surface exposure blockers, TALL-104 cells – cell-based, flow cytometry, MLPCN library, primary screen | actives 0.66% (n = 360,000) | TALL-104 LAMP-1 surface exposure; cells stimulated with thapsigargin and PMA | inhibition, % at 10 µM | AID 651702, 2012;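 active = inhibition above about 55%, limit read from the data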
VLA-4 inh – inhibition in human VLA-4 binding assay, primary screen, VLA-4 allosteric modulator project, MLPCN library, flow cytometry, VLA-4 expressing cells | Integrin alpha-4 (Homo sapiens), P13612 | ligand binding flow cytometry | inhibition, % (about 7 µM as worked out from the volumes in the protocol) | actives 0.2% (n = 330,000) | AID 2557, 2010; in the data active = inhibition above about 50%
ABCB6 inh 2 – ABCB6 transporter inhibitors, primary screen, K562-ABCB6 cells, flow cytometry, MLPCN library; AID 602162, 2011; fluorescence ratio to DMSO, % at 10 µM; K562-ABCB6 porphyrin accumulation, 1 h; hits give low values; actives 0.19% (n = 360,000); ATP-binding cassette sub-family B member 6 (Homo sapiens), Q9NP58;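 active = fluorescence ratio to DMSO below 75%, the collection mean minus 3 SD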;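 note: signal is porphyrin accumulated inside mitochondria; lower ratio means ABCB6 inhibition with less porphyrin fluorescence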
FGF22 binding – binders of human FGF22 protein, primary screen, FGF22 synaptogenesis inhibitor project, biophysical, thermal shift, single point; recombinant FGF22 thermal shift, SYPRO orange fluorescence; percent of sucrose octasulfate shift, DMSO zero; activity (Tm shift, normalised), % at 9.99 µM; actives 1.5% (n = 340,000); AID 651658, 2012;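 active = mean Tm shift, scaled 0 neutral to 100 positive control, at about 1.3% or above, every replicate too, limit read from the data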
MT1-MMP act inh – blockers of MT1-MMP proenzyme processing, primary screen, HT1080 RFP-PRO-GFP cells, GFP/RFP fluorescence; actives 0.061% (n = 360,000); GFP/RFP ratio fluorescence, overnight; percent of plate control window, DMSO zero; Matrix metalloproteinase-14 (Homo sapiens), P50281; GFP/RFP ratio change, % at 20 µM;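 active = GFP/RFP ratio change of at least 30% with cell ATP level not reduced by more than half and red fluorescence within 50% of control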
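Assay system: RFP-PRO-GFP reporter HT1080 cells; read-out basis: GFP/RFP fluorescence ratio; benchmarks: DMSO wells and RFP-L50D-GFP cells; doses: 20 µM single dose, 1% DMSO; schedule: overnight cell settling, then overnight compound exposure, 37 °C, 5% CO2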
Granule exo CP1 – inhibitors of lytic granule exocytosis, confirmation, TALL-104 cells, flow cytometry, Cherry Pick01; AID 651954, 2012; actives 11% (n = 1,500); shares compounds with Exocytosis inh; LAMP-1 externalization; stimulated with PMA plus thapsigargin; inhibition, % at 10 µM; in the data active = inhibition above about 60%
Hits are given with their value. Rows were chosen to be rich in hits. Some 2% of all compounds tested hit in one or more screens of this group.

How did Cc1cc(C)n(-c2nc(SCCN(C)C)c3c4c(sc3n2)CCCC4)n1 do in these assays?
DAGLB inhibitor: inactive; Exocytosis inh: 70.2; VLA-4 inh: inactive; ABCB6 inh 2: inactive; MT1-MMP act inh: inactive; Granule exo CP1: inactive

How did CCCC1=Nc2cc(C(=O)N3CCN(c4ccccn4)CC3)ccc2Sc2ccc(C)cc21 do in these assays?
DAGLB inhibitor: inactive; Exocytosis inh: 70; VLA-4 inh: inactive; ABCB6 inh 2: inactive; FGF22 binding: inactive; MT1-MMP act inh: inactive; Granule exo CP1: inactive

Results for O=c1oc2ccccc2c2c1nc(C(F)(F)F)n2-c1ccccc1 ?
DAGLB inhibitor: inactive; Exocytosis inh: 66.7; VLA-4 inh: inactive; ABCB6 inh 2: inactive; MT1-MMP act inh: inactive; Granule exo CP1: inactive

Results for CCCN(c1ccccc1F)S(=O)(=O)c1cc(-c2cc(C)no2)ccc1OC ?
DAGLB inhibitor: inactive; Exocytosis inh: 89.4; VLA-4 inh: inactive; ABCB6 inh 2: inactive; FGF22 binding: inactive; MT1-MMP act inh: inactive; Granule exo CP1: inactive

How did CCOc1ccccc1CNC(=O)C1CCCN(c2nnc(C)c3c(C)n(-c4ccccc4)nc23)C1 (stereo not given) do in these assays?
DAGLB inhibitor: inactive; Exocytosis inh: 72; VLA-4 inh: inactive; ABCB6 inh 2: inactive; FGF22 binding: inactive; MT1-MMP act inh: inactive; Granule exo CP1: inactive

What do the screens show for `CC(NCCCOc1cccc2ccccc12)c1ccccc1` (stereo not given)?
DAGLB inhibitor: inactive; Exocytosis inh: 61; VLA-4 inh: inactive; ABCB6 inh 2: inactive; FGF22 binding: inactive; MT1-MMP act inh: inactive; Granule exo CP1: inactive

What do the screens show for `CCNC(=O)C[C@H]1CC[C@@H]2[C@@H](COc3ccc(NC(=O)Nc4ccc(Cl)cc4)cc3C(=O)N2C)O1`?
FGF22 binding: inactive

Results for Cc1ccc(N2C(=O)CC(Sc3cccs3)C2=O)cc1 (stereo not given) ?
DAGLB inhibitor: inactive; Exocytosis inh: 86; VLA-4 inh: inactive; ABCB6 inh 2: inactive; FGF22 binding: inactive; MT1-MMP act inh: inactive; Granule exo CP1: inactive

What do the screens show for `COc1ccc(C#Cc2cnc3c(c2)C(=O)N([C@@H](C)CO)C[C@H](C)[C@H](CN(C)C(=O)c2ccccc2F)O3)cc1`?
FGF22 binding: inactive

How did C[C@H]1CCCCO[C@@H](CN(C)C(=O)NC2CCCCC2)[C@@H](C)CN([C@@H](C)CO)C(=O)c2cc(NC(=O)C3CCCCC3)ccc2O1 do in these assays?
FGF22 binding: inactive

What do the screens show for `CC1(C)CC2CC(C)(CN2C(=O)Cc2ccccc2)C1` (stereo not given)?
DAGLB inhibitor: inactive; Exocytosis inh: inactive; VLA-4 inh: inactive; ABCB6 inh 2: inactive; MT1-MMP act inh: inactive

Results for O=C(C1CC1)N1CC2(C1)[C@H](c1ccccc1)[C@@H](CO)N2CCC(F)(F)F ?
FGF22 binding: inactive

What do the screens show for `Cc1cccc(N2C(=O)CC(Sc3nnc(C)s3)C2=O)c1` (stereo not given)?
DAGLB inhibitor: inactive; Exocytosis inh: 67; VLA-4 inh: inactive; ABCB6 inh 2: inactive; MT1-MMP act inh: inactive; Granule exo CP1: inactive

What do the screens show for `COc1ccc2nc(C)cc(N3CCOCC3)c2c1`?
DAGLB inhibitor: inactive; Exocytosis inh: inactive; VLA-4 inh: inactive; ABCB6 inh 2: inactive; MT1-MMP act inh: inactive

What do the screens show for `Cc1ccc(C(=O)N/C(=C\c2ccc(-c3ccc(Br)cc3)o2)C(=O)NCCCN(C)C)cc1`?
DAGLB inhibitor: inactive; Exocytosis inh: 75.1; VLA-4 inh: inactive; ABCB6 inh 2: inactive; FGF22 binding: inactive; MT1-MMP act inh: inactive; Granule exo CP1: 99.1

What do the screens show for `COc1cc(OC)c([N+](=O)[O-])cc1/C=N/NC(=O)c1ccncc1`?
DAGLB inhibitor: inactive; Exocytosis inh: inactive; VLA-4 inh: inactive; ABCB6 inh 2: inactive; FGF22 binding: inactive; MT1-MMP act inh: inactive

Results for C[C@H]1CN([C@@H](C)CO)C(=O)Cc2cc(NC(=O)Nc3ccc4c(c3)OCO4)ccc2O[C@H]1CN(C)C(=O)NC1CCCCC1 ?
FGF22 binding: inactive

Results for CCOC(=O)CSc1nnc(CNC(=O)c2ccc(S(=O)(=O)N(C)C)cc2)n1C ?
DAGLB inhibitor: inactive; Exocytosis inh: inactive; VLA-4 inh: inactive; ABCB6 inh 2: inactive; FGF22 binding: inactive; MT1-MMP act inh: inactive

What do the screens show for `Cc1cc(C(=O)Nc2cccc3c2O[C@@H](CN(C)C(=O)NC2CCCCC2)[C@@H](C)CN([C@@H](C)CO)C3=O)n(C)n1`?
FGF22 binding: inactive

What do the screens show for `COc1ccc(C2Nc3ccccc3C(=O)N2Cc2ccccc2)cc1` (stereo not given)?
DAGLB inhibitor: inactive; Exocytosis inh: inactive; VLA-4 inh: inactive; ABCB6 inh 2: inactive; FGF22 binding: inactive; MT1-MMP act inh: inactive

How did Cc1ccc2sc(N(CCCN(C)C)C(=O)CCS(=O)(=O)c3ccccc3)nc2c1C do in these assays?
DAGLB inhibitor: inactive; Exocytosis inh: 84; VLA-4 inh: inactive; ABCB6 inh 2: inactive; FGF22 binding: inactive; MT1-MMP act inh: inactive; Granule exo CP1: inactive

Results for CN1CCN(c2nc(-c3ccncc3)nc3ccccc23)CC1 ?
DAGLB inhibitor: inactive; Exocytosis inh: inactive; VLA-4 inh: inactive; ABCB6 inh 2: inactive; MT1-MMP act inh: inactive

What do the screens show for `CCCNC(=O)Nc1ccc2c(c1)C(=O)N(C)C[C@H](OC)[C@H](C)CN(Cc1ccc(-c3ccccn3)cc1)[C@H](C)CO2`?
FGF22 binding: inactive

How did COc1ccc(N(CC(=O)NCCSCc2cccc(Cl)c2)S(C)(=O)=O)cc1Cl do in these assays?
DAGLB inhibitor: inactive; Exocytosis inh: 59.8; VLA-4 inh: inactive; ABCB6 inh 2: inactive; FGF22 binding: inactive; MT1-MMP act inh: inactive; Granule exo CP1: inactive

What do the screens show for `Cc1ccc(-n2nnc3c(=O)oc4ccccc4c32)cc1`?
DAGLB inhibitor: inactive; Exocytosis inh: 93.5; VLA-4 inh: inactive; ABCB6 inh 2: inactive; MT1-MMP act inh: inactive; Granule exo CP1: 83.0

Results for O=CNc1cc(-c2ccsc2)cn2c(-c3ccccc3)cnc12 ?
Exocytosis inh: 71; ABCB6 inh 2: inactive; FGF22 binding: inactive; MT1-MMP act inh: inactive; Granule exo CP1: 82

Results for CC(C)NC(=O)N(C)C[C@H]1Oc2ncc(-c3ccccc3F)cc2C(=O)N([C@@H](C)CO)C[C@H]1C ?
FGF22 binding: inactive
